Assay outcomes (PubChem BioAssay)
A selection: hits, their analogues and other compounds. The true share with any hit is near 3.7%.
KCNQ1 inh – inhibitors of human KCNQ1 potassium channel. P51787. CHO-K1 KCNQ1, FluxOR thallium flux fluorescence; active compounds read high. B-score at 10 µM. 310,000 tested, 1.3% active;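 active = compounds whose thallium flux B-score, printed positive for inhibition, exceeds three library SD while starting fluorescence stays within three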;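 also: channel opened by potassium depolarization with thallium stimulus after 20 min compound exposure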
KCNK9 inh – inhibitors of human KCNK9 two-pore domain potassium channel; Q9NPC2; B-score at 10 µM; AID 488922; 310,000 tested, 1.2% active; HEK293 KCNK9, FluxOR thallium flux fluorescence; active compounds read low;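 active = ratio B-score over 3 SD below the library mean, with starting fluorescence within 5 SD of its mean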;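 also: negative B-score means less thallium flux so channel inhibition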
KCNK3 block – human KCNK3 channel inhibition, primary screen; 340,000 tested, 0.84% active; O14649; B-score at 10 µM; CHO-KCNK3 thallium flux, FluxOR fluorescence; active compounds read low;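 active = B-score under library mean minus 4 SD, starting fluorescence ratio at most library mean plus 5 SD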;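 also: more negative B-score means stronger inhibition of thallium flux through KCNK3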
KCNQ1 pot – potentiators or activators of human KCNQ1 potassium channel; P51787; CHO-K1 KCNQ1, thallium flux FluxOR fluorescence; active compounds read high; B-score at 10 µM; 310,000 tested, 0.35% active;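 active = fluorescence ratio B-score, a plate-corrected score, at least three library SD, with initial intensity B-score within 5 SD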
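System: CHO-K1 cells stably expressing KCNQ1 / Medium: assay buffer for compound exposure, DMSO matched across wells / Reagent: thallium- and potassium-containing depolarizing buffer / Compound: one concentration, matched DMSO / Incubation: 20 min compound pretreatment at room temperature / Measured by: kinetic FluxOR fluorescence, 10 s baseline plus 110 s post-stimulus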
Kir21 inh – inhibitors of mouse Kir2.1 inward-rectifier potassium channel. HEK293-Kir2.1, FluxOR thallium flux fluorescence; active compounds read low. B-score at 10 µM. 310,000 tested, 0.85% active. AID 1672;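 active = fluorescence ratio B-score at or below minus 3 SD of library scores, with starting-brightness B-score within 2 SD, cut at about -4.2 in these data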;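 also: channel flux triggered by added potassium and thallium sulfate stimulus; B-score of peak minus minimum fluorescence over baseline after thallium stimulus; more negative B-score means stronger Kir2.1 block with less thallium influx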
hERG rescue – hERG (human) protection from proarrhythmic block. CHO-hERG, FluxOR thallium flux, dofetilide IC70 present. activation (rescue from dofetilide block), less the hit threshold, % at 10 µM. 310,000 tested, 0.51% active;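 active = activation above the mean of controls blocked by dofetilide plus 5 SD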;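 also: thallium influx through hERG after potassium depolarization seen as dye fluorescence rise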
Target sequence (Q12809 whole entry, looked up): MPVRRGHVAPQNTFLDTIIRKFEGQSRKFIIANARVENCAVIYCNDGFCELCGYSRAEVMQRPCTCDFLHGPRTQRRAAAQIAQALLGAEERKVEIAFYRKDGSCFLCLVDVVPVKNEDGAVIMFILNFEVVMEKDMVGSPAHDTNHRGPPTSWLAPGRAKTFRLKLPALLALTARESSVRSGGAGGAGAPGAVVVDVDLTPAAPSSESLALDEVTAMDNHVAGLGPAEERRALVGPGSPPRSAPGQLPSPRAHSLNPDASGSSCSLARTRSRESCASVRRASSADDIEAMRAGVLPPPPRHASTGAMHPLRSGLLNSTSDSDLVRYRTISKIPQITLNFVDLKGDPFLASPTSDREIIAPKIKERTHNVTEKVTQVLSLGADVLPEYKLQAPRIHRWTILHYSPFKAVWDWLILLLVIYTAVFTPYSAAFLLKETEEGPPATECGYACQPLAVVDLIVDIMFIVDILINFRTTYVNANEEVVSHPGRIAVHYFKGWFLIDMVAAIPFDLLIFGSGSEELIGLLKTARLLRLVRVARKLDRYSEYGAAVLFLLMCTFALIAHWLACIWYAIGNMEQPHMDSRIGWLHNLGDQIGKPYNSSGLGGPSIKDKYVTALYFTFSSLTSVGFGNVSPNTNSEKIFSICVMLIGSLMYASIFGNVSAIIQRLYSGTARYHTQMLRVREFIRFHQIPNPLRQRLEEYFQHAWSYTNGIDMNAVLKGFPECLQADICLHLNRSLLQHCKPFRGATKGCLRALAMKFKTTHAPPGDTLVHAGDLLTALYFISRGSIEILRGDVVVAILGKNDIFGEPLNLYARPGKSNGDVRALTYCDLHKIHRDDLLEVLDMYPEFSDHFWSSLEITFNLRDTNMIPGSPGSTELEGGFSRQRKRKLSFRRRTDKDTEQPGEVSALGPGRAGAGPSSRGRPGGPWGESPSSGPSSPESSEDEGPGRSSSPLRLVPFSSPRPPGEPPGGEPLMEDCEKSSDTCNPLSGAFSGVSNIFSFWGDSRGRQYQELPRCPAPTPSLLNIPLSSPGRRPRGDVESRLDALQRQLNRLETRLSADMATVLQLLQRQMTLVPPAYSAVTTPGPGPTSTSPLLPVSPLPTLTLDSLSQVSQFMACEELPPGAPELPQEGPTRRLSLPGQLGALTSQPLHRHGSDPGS
KCNK9 inh conf – human KCNK9 inhibitor confirmation; inhibition, % at 10 µM; shares compounds with KCNK9 inh; 4,900 tested, 43% active; AID 492992; HEK293 KCNK9 cells, FluxOR thallium flux fluorescence;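 active = thallium signal inhibited by more than 5 SD of the compound-free buffer control wells, on both duplicate plates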;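 also: 0% = assay buffer control wells without compound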
Kir2-1 spec – tests whether KCNK9 modulators also affect mouse Kir2.1. 4,900 tested, 4% active. Kir2.1 cells, FluxOR thallium flux fluorescence. AID 492993. inhibition, % at 10 µM. shares compounds with KCNK9 inh;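 active = thallium signal drop more than 5 SD beyond the mean of the no-compound control wells, seen in both duplicate plates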;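 also: signal is fluorescence rise after thallium addition divided by baseline fluorescence; plate controls were assay buffer only for no effect and full block by chlorpromazine control for full effect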
HEK293 Tl ctr – non-induced cell nonspecific activity of KCNK9 modulators | shares compounds with KCNK9 inh | non-induced KCNK9-HEK293, FluxOR thallium flux | inhibition, % at 10 µM | 4,900 tested, 40% active | AID 492997;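 active = thallium signal drop beyond 5 SD of the untreated control mean, on both duplicate plates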;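 also: plate controls were buffer only IC0 wells for no effect and SID17386958 at its maximal inhibitory level for full effect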
An asterisk follows results filed as active; i = inactive; . = no result shown.

SMILES	KCNQ1 inh	KCNK9 inh	KCNK3 block	KCNQ1 pot	Kir21 inh	hERG rescue	KCNK9 inh conf	Kir2-1 spec	HEK293 Tl ctr
O=C(c1cccc(S(=O)(=O)Nc2ccc(F)cc2)c1)N1CCCC1	.	.	i	.	.	.	.	.	.
S=C(Nc1ccccc1)N1CCc2ccccc21	i	i	i	i	1	-10	.	.	.
O=C1CCC(C(=O)N2CCCC(C(=O)c3ccc4ccccc4c3)C2)=NN1 (centres undefined)	i	i	i	i	1.8	-5	.	.	.
COc1cc(OC)nc(Oc2ccccc2C(=O)Oc2ccccc2Cl)n1	i	-11*	i	i	-3.6	1	42%*	i	28%*
Cc1ccc(N(C)S(=O)(=O)c2ccc(-c3cc(C)no3)s2)cc1	i	i	i	i	-1.1	-6	.	.	.
C#CCSc1nc(-c2ccccc2)cc(C(F)(F)F)c1C#N	i	-14*	i	i	0.34	-9	37%*	i	26%*
COC(=O)C1SCCN1S(=O)(=O)c1ccc(Cl)cc1 (centres undefined)	i	i	i	i	0.86	-8	.	.	.
CCc1nnc(NC(=O)c2ccc(Cl)c(S(=O)(=O)N3CCc4ccccc43)c2)s1	i	-13*	i	i	-2.1	-14	68%*	i	42%*
CCOC(=O)/C(=C\Nc1ccc(OC(F)(F)F)cc1)Sc1ncc(C(F)(F)F)cc1Cl	i	i	i	i	-1.4	-9	i	i	i
NS(=O)(=O)c1ccc(CNC(=S)Nc2cc(S(=O)(=O)N3CCOCC3)ccc2Cl)cc1	.	.	i	.	.	.	.	.	.
Cc1ccc(C)c(S(=O)(=O)Nc2ccc(O)c3ccccc23)c1	i	i	i	i	0.38	-10	.	.	.
O=C(CSc1nc(N2CCCCC2)nc(N2CCCCC2)n1)N1CCN(c2ccccc2)CC1	i	i	i	i	1.5	-2	i	i	i
Cc1cccc(OCc2nnc(SCC(=O)N3c4ccccc4CCc4ccccc43)o2)c1	i	i	i	i	-0.92	-15	.	.	.
CCCCc1ccc(NC(=O)CSc2nc(=O)n(CCCN3CCOCC3)c3c2CCC3)cc1	i	i	i	i	-0.83	-14	.	.	.
Cc1scc(-c2n[nH]c(=S)n2Cc2ccccc2)c1C	i	i	i	i	-0.62	-9	.	.	.
NC(=O)c1c(NC(=O)CSc2nc3c(c(C(F)(F)F)n2)CCc2ccccc2-3)sc2c1CCCC2	i	i	i	i	0.16	-12	.	.	.
Cc1ccc(S(=O)(=O)/N=C2/NC(=O)/C(=C/c3ccccc3)S2)cc1	i	i	i	i	-0.16	-9	i	i	i
O=C(CC(=O)c1ccccc1)Nc1cc(C(F)(F)F)ccc1Cl	i	i	i	i	0.38	-6	.	.	.
COC(=O)c1cc(NC(=O)C2(S(=O)(=O)c3ccc(C)cc3)CC2)cc(C(=O)OC)c1	i	i	i	i	0.9	-5	i	i	i
COc1ccc(-c2[nH]ncc2[C@@H]2C[C@H]3CN(Cc4ccccc4C)C(=O)[C@]34CCCN24)cc1	i	i	i	i	0.2	-9	i	i	i
CCCCCCn1c(N2CCN(c3ccccc3)CC2)nc2c1c(=O)n(C)c(=O)n2C	i	-8.5*	i	i	2.5	-23	43%*	i	40%*
Cc1ccc2[nH]cc(/C=C/c3cc[n+](C)cc3)c2c1	i	i	i	i	-16	-32	.	.	.
COC(=O)Cc1ccc(N(Cc2ccccc2F)S(=O)(=O)c2ccc(Cl)cc2)cc1	i	-12*	i	i	0.71	-17	60%*	i	40%*
